From ChEMBL document CHEMBL1142368, “The discovery of adamantyl-derived, inhaled, long acting beta(2)-adrenoreceptor agonists” (Bioorg Med Chem Lett, 2008)

Key:
[1] = Metabolic stability in human liver microsomes; type: ADME, Microsome; settings: read-out: Stability
Homo sapiens = species: Homo sapiens; assay: Selectivity for human recombinant adrenergic beta2 receptor over human recombinant adrenergic beta-1 receptor
Procedure, shortened: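 Cell-based functional agonist assay using recombinant human β2 receptor expressed in CHO cells, compared against human β1 receptor.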

[2] = Distribution coefficient, log D of the compound; type: physicochemical; settings: octanol/water
[3] = Half life in iv dosed rat; type: ADME, organism-based; settings: in vivo
Procedure, shortened: (§1)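 Rats were given the compound intravenously, and volume of distribution, clearance and half life were determined from that dosing.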

[4] = Volume of distribution in iv dosed rat; type: ADME, organism-based; settings: in vivo; procedure, shortened: as §1
[5] = Clearance in iv dosed rat; type: ADME, organism-based; settings: in vivo; procedure, shortened: as §1
[6] = Oral bioavailability in rat; type: ADME, organism-based; settings: in vivo
Procedure, shortened: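 Rats received the compound orally and intravenously in a crossover study.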

half-life [1]	Selectivity ratio (Homo sapiens)	half-life [3]	Vd [4]	clearance [5]	bioavailability [6]	SMILES	logD [2]
2 min	547					C[C@H](Cc1cccc(CC(=O)NCC23CC4CC(CC(C4)C2)C3)c1)NC[C@H](O)c1ccc(O)c(CO)c1	2.5
2 min	2210	96 min	14 L/kg	103 mL/min/kg	< 5%	C[C@H](Cc1cccc(CC(=O)NC23CC4CC(CC(C4)C2)C3)c1)NC[C@H](O)c1ccc(O)c(CO)c1	2.1

The next lines start with the compound.

SMILES	half-life [1]	Selectivity ratio (Homo sapiens)	half-life [3]	Vd [4]	clearance [5]	bioavailability [6]	logD [2]
C[C@H](Cc1cccc(CC(=O)NC2CCCCCCC2)c1)NC[C@H](O)c1ccc(O)c(CO)c1	2 min	192					1.9
C[C@H](Cc1cccc(CC(=O)NCC2CCCCCC2)c1)NC[C@H](O)c1ccc(O)c(CO)c1		1890					2
C[C@H](Cc1cccc(CC(=O)NCc2ccc(Cl)c(Cl)c2)c1)NC[C@H](O)c1ccc(O)c(CO)c1	4 min	6340					
C[C@H](Cc1cccc(CC(=O)NCC2CCCCC2)c1)NC[C@H](O)c1ccc(O)c(CO)c1	3 min	6790					1.5
C[C@H](Cc1cccc(CC(=O)NC2C3CC4CC(C3)CC2C4)c1)NC[C@H](O)c1ccc(O)c(CO)c1 (stereo partly drawn)	2 min	451					2.1
